Sampled rows, rich in hits. Any-hit rate of the full collection: about 3.7%.
Dynein transport: blocks dynein driven cargo transport along microtubules; 0.47% of 220,000 active; AID 1381; z-score, hits read low; 3617.4 mouse cells, GR-EGFP nuclear translocation imaging; test concentration mostly 20 µM; stimulated with dexamethasone, 1 µM; active compounds read low;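 active = plate z-score of nuclear minus cytoplasmic receptor signal below a set negative limit, without overly bright fluorescence or cell loss, cut at about -3.5 in these data, passing the limit was not always enough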;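 also: z-score of nuclear minus cytoplasmic ring GR-EGFP intensity difference per well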
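Schedule: 48 h induction, then 1 h compound, then 30 min agonist, 37 °C. Buffer or medium: tetracycline-free induction medium containing charcoal-stripped FBS. Reagent: 1.0 µM final dexamethasone stimulus. Evaluation: nuclear versus cytoplasmic GR-EGFP signal, averaged per well. Signal: high-content fluorescence imaging after fixation.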
Beta2AR agonist: human beta-2 adrenergic receptor agonism by FAP. Am2.2-beta2AR cells, FAP receptor internalization, flow cytometry. AID 504454. response, % (test concentration not listed). 0.43% of 340,000 active;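 active = response above a set limit, near 3 SD of response in nonfluorescent compounds, cut at about 42% in these data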
CHOP UPR activ: apoptotic UPR (CHOP) activation | CHO-CHOP luciferase reporter, luminescence; percent of tunicamycin response over DMSO baseline | activation, % at 10 µM | 0.34% of 330,000 active;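 active = at 10 µM dose, activation of 40% or more, normalized to positive control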
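assay system = CHO CHOP reporter cells | amount = 500 CHO-CHOP cells per well | buffer or medium = F12 with 10% FBS | incubation = 16-18 h cell attachment, then 6 h compound exposure, 37 °C | detection = luminescence read with Steady-Glo | read-out = percent activation relative to tunicamycin control | controls = tunicamycin high control, DMSO low control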
Mdm2 ligase inh: Mdm2 E3 ligase (human) inhibition | cell-based MDM2 ubiquitination luciferase reporter, 2 h; 0 = plate control, 100 = twice control, blank-subtracted | signal enhancement, % at 5 µM | 0.11% of 210,000 active | AID 1230;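 active = signal enhancement of 30% or more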;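 also: luminescence tracks abundance of the self-degrading MDM2-luciferase fusion protein; higher signal means inhibition of MDM2 E3 ligase activity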
Target sequence (Q00987 whole entry, looked up, the tested form may be a part): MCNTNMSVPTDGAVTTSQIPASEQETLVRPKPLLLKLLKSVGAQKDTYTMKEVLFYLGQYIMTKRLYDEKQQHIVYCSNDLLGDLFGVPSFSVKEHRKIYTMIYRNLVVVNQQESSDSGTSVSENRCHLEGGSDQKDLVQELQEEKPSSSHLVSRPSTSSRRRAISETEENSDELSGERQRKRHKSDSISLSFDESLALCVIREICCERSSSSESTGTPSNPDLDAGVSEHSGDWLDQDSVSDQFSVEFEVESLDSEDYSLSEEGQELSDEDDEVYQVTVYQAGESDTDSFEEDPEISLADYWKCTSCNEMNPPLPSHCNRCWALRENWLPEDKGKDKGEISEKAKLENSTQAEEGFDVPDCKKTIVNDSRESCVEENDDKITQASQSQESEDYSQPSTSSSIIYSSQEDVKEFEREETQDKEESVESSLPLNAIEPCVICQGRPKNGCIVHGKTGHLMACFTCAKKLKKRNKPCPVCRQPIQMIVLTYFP
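System: stable MDM2–luciferase fusion reporter cells / Input: 2000 cells seeded into each well / Schedule: 4 h settle plus 2 h compound, 37 °C / Compound: single-point 5 µM / Buffer or medium: cells held in DMEM / Benchmarks: control and blank well means / Evaluation: percent signal gain over controls, blank-subtracted / Measured by: luciferase luminescence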
Mdm2 MdmX PPI: disrupts the human Mdm2-MdmX interaction; O15151+Q00987; SaOS-2 split-luciferase Mdm2/MdmX complementation, luminescence; inhibition, % at 8 µM; 3% of 330,000 active; AID 485346;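 active = inhibition of at least 50% at 8 µM in the primary screen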
XBP1 UPR activ: activators of adaptive arm of unfolded protein response (XBP1); CHO-XBP1 luciferase reporter, IRE1-XBP1 UPR activation, luminescence; percent of tunicamycin response, DMSO as zero; activation, % at 20 µM; 0.33% of 330,000 active;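 active = versus positive control, 20 µM dose yields 30% or more activation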
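Assay system: IRE1-XBP1 luciferase reporter CHO line. Input: 1000 cells/well. Buffer or medium: F12 with 10% serum. Doses: 20 µM, 1% DMSO. Times: overnight seeding at 37 °C, 6 h compound treatment at 37 °C. Technique: Steady-Glo luciferase glow luminescence, 10 min after reagent addition.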
Mdm2-MdmX conf: human Mdm2/MdmX binding inhibition, confirmed | inhibition, % at 8 µM | shares compounds with Mdm2 MdmX PPI | 55% of 10,000 active | luminescent assay; in the data active = inhibition above about 40%
FLuc counter: counter-screen for Mdm2/MdmX inhibitors: full-length luciferase; shares compounds with Mdm2 MdmX PPI; SaOS-2 full-length luciferase counterscreen, luminescence; inhibition, % at 8 µM; 77% of 6,200 active;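 active = mean inhibition at 8 µM reaching about 37%, which flags the compound as non-specific, limit read from the data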;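 also: p53-null SaOS-2 cells with luciferase driven by a doxycycline-inducible promoter; compound on cells about two nights before reading with doxycycline added after day one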
Numbers stand for hits; . = inactive; / = no result shown.

SMILES	Dynein transport	Beta2AR agonist	CHOP UPR activ	Mdm2 ligase inh	Mdm2 MdmX PPI	XBP1 UPR activ	Mdm2-MdmX conf	FLuc counter
OCCN1CCN(Cc2cc(Cl)c3cccnc3c2O)CC1	.	.	.	.	.	.	/	/
CCOC(=O)c1cc(NC(=O)c2ccccc2)c(=O)n2c1oc1ccccc12	.	.	.	.	56.1	.	.	/
CC(SCC(=O)Nc1ccccc1Br)c1nc2ccccc2c(=O)[nH]1 (stereo unspecified)	/	.	.	/	.	.	/	/
CCCCNc1c(-c2ccc(OC)c(SC3CCCCC3)c2)nc2ccc(C)cn12	/	76	.	/	98	.	46	.
O=C(/C=C/c1cccc(Cl)c1)NCCN1CCOCC1	.	.	.	.	76	.	.	/
CC(=O)c1c(C)[nH]c(C(=O)OCc2csc(CC(=O)Nc3ccccc3C)n2)c1C	/	.	.	/	51	.	.	/
C(=N\Nc1nc(Nc2ccccc2)nc(Nc2ccccc2)n1)/c1ccncc1	.	.	.	.	.	.	/	/
O=C(Cc1ccc(S(=O)(=O)N2CCOCC2)s1)Nc1cc(C(F)(F)F)cc(C(F)(F)F)c1	/	.	.	/	56.4	.	.	/
CCOc1ccc(-c2cc3cc(OC)c(OC)cc3c(C)n2)cc1	.	.	.	.	.	.	/	/
COc1cccc(/C=C2\SC(=S)N(CCC(=O)N3CCCCC3)C2=O)c1	/	.	.	/	86	.	53	71
O=C(CN(Cc1ccccc1)C(=O)CCl)c1cccc(Br)c1	/	.	.	/	100	.	80	60
O=C(NNC(=S)Nc1ccc(C(=O)O)c(O)c1)c1ccncc1	/	.	/	/	/	/	/	/
CS(=O)(=O)Nc1ccc(-c2cc(/C=C3\SC(N)=NC3=O)c[nH]c2=O)cc1	/	.	.	/	.	.	/	/
C=CC[C@H](CC(=O)NCCO)C(=O)N[C@H](COC(=O)[C@@H](CC=C)Cc1ccc(F)cc1)C(C)(C)C	/	.	.	/	.	.	/	/
Cc1oncc1C(=O)N1CCCC(CO)(Cc2ccc(F)cc2F)C1 (stereo unspecified)	/	.	.	/	.	.	/	/
CCCN1C(=O)C(=O)c2cc(C)ccc21	/	.	.	/	60.4	.	.	/
COc1cc(/C=N/NC(=S)NC2CC3CC2C2C=CCC32)ccc1O (stereo unspecified)	.	.	.	.	63.1	.	.	/
CC1=CC2=NC(=O)C(c3ccccc3)C(=O)N2C=C1 (stereo unspecified)	/	.	/	/	/	/	/	/
O=c1cccc2n1Cc1cc3ccccc3nc1-2	.	.	.	/	.	.	/	/
COc1ccc(OC)c(N/C=C/C(=O)c2ccccc2)c1	/	.	.	/	58.5	.	62.5	155.3
Nc1cccc2c1C(=O)N(CC(=O)NC13CC4CC(CC(C4)C1)C3)C2=O	.	.	.	.	.	.	/	/
O=C(COC(=O)c1nc(Cl)ccc1Cl)NC(=O)c1ccccc1	/	.	.	/	.	.	/	/
O=[N+]([O-])c1ccc(N=Nc2ncc[nH]2)cc1	/	.	.	/	100	.	59	53
Cc1cccn2c(=O)c3cc(C(=O)NCCc4ccccc4)c(=N)n(CCCn4ccnc4)c3nc12	.	.	.	.	51	.	.	/
CCc1ccccc1N(C(=O)CNC(=O)c1ccco1)C(C(=O)NC1CCCC1)c1cccnc1 (stereo unspecified)	/	.	.	/	.	.	/	/
Cc1ccc(NC(=O)CSC2=C(C#N)C(c3ccco3)C3=C(CC(C)(C)CC3=O)N2)cc1 (stereo unspecified)	.	.	.	.	51	.	.	/
CC(C)(C)c1cc(CCC(=O)NN)cc(C(C)(C)C)c1O	.	.	.	.	.	.	/	/
COc1ccc(N(C)S(=O)(=O)c2ccc(Cl)c(C(=O)NCC(C)(C)N3CCOCC3)c2)cc1	/	.	.	/	.	.	/	/
CCN1C(=O)[C@H]2[C@@H](c3ccc(-c4ccc(F)cc4)c(OC)c3)N[C@@](Cc3ccccc3)(C(=O)OC)[C@H]2C1=O	/	.	.	/	58	.	.	/

Screening results deposited in PubChem BioAssay by several laboratories.
